Measurements published in BindingDB's records for doi:10.1016/j.bmcl.2018.12.060 (Yanbian University College of Pharmacy, 2019).

What follows are molecules tested against Hypoxia-inducible factor 1-alpha (Homo sapiens, UniProt Q16665) (assay: Inhibition of HIF1alpha transcriptional activity in human Hep3B cells after 24 hrs in hypoxic condition by HRE-dual luciferase reporter gene assay).
Sequence of Hypoxia-inducible factor 1-alpha (Q16665 whole entry): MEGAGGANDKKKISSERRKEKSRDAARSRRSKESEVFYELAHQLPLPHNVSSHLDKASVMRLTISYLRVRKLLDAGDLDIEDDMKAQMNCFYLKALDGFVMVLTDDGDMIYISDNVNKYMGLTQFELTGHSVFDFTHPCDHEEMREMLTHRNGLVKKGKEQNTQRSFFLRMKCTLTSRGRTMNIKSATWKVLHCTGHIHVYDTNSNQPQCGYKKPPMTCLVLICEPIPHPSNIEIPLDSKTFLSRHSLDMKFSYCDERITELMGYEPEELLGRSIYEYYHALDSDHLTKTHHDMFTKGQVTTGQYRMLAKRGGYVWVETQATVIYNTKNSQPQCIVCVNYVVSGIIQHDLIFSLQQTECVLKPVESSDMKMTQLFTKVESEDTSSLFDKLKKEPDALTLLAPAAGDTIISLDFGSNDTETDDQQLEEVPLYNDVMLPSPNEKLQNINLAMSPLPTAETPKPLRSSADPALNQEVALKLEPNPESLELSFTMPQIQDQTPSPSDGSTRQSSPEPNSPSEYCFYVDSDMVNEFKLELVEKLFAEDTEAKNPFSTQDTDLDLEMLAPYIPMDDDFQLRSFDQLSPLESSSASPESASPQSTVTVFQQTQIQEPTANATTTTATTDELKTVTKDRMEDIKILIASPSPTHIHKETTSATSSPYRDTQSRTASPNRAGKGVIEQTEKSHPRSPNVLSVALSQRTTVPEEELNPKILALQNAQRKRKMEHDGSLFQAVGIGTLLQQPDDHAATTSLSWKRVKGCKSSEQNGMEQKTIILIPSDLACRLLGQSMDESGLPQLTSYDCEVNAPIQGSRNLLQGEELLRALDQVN
How it was run: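 Hep3B cells transiently co-transfected with pGL3-HRE-luciferase and pRL-CMV, after 24 h incubated under hypoxia with or without compound; luciferase activity measured after 24 h, ursolic acid as positive control; mean ± SD of three independent experiments.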
`C[C@H]1[C@H](C)CC[C@]2(C(=O)O)CC[C@]3(C)C(=CC[C@@H]4[C@@]5(C)CC[C@H](O)C(C)(C)[C@@H]5CC[C@]43C)[C@H]12` [3beta-hydroxyurs-12-en-28-oic acid] showed an IC50 of over 100 µM. `CCOC(=O)[C@]12CC[C@@H](C)[C@H](C)[C@H]1C1=CC[C@@H]3[C@@]4(C)CC/C(=N\NC(=N)N)C(C)(C)[C@@H]4CC[C@@]3(C)[C@]1(C)CC2` gave an IC50 of over 100 µM. `C[C@H]1[C@H](C)CC[C@]2(C(=O)O)CC[C@]3(C)C(=CC[C@@H]4[C@@]5(C)CC(=C\c6ccccc6Br)/C(=N\NC(=N)N)C(C)(C)[C@@H]5CC[C@]43C)[C@H]12` gave an IC50 of over 100 µM. `Cc1ccc(COC(=O)[C@]23CC[C@@H](C)[C@H](C)[C@H]2C2=CC[C@@H]4[C@@]5(C)CC/C(=N\NC(=N)N)C(C)(C)[C@@H]5CC[C@@]4(C)[C@]2(C)CC3)cc1` gave an IC50 of 10.3 µM. `C[C@H]1[C@H](C)CC[C@]2(C(=O)OCc3ccc(Cl)cc3)CC[C@]3(C)C(=CC[C@@H]4[C@@]5(C)CC/C(=N\NC(=N)N)C(C)(C)[C@@H]5CC[C@]43C)[C@H]12` was tested, and the IC50 was 21.1 µM. `C[C@H]1[C@H](C)CC[C@]2(C(=O)O)CC[C@]3(C)C(=CC[C@@H]4[C@@]5(C)CC(=C\c6cccs6)/C(=N\NC(=N)N)C(C)(C)[C@@H]5CC[C@]43C)[C@H]12` showed an IC50 of 22.8 µM. `C[C@H]1[C@H](C)CC[C@]2(C(=O)O)CC[C@]3(C)C(=CC[C@@H]4[C@@]5(C)CC/C(=N\NC(N)=O)C(C)(C)[C@@H]5CC[C@]43C)[C@H]12` showed an IC50 of 13.3 µM. Work on `C[C@H]1[C@H](C)CC[C@]2(C(=O)OCc3cccc(Cl)c3)CC[C@]3(C)C(=CC[C@@H]4[C@@]5(C)CC/C(=N\NC(=N)N)C(C)(C)[C@@H]5CC[C@]43C)[C@H]12` yielded an IC50 of 30.3 µM. Work on `C[C@H]1[C@H](C)CC[C@]2(C(=O)OCc3c(Cl)cccc3Cl)CC[C@]3(C)C(=CC[C@@H]4[C@@]5(C)CC/C(=N\NC(=N)N)C(C)(C)[C@@H]5CC[C@]43C)[C@H]12` yielded an IC50 of 13.3 µM. With `Cc1ccc(/C=C2\C[C@]3(C)[C@H]4CC=C5[C@@H]6[C@@H](C)[C@H](C)CC[C@]6(C(=O)O)CC[C@@]5(C)[C@]4(C)CC[C@H]3C(C)(C)\C2=N\NC(=N)N)cc1` the IC50 was over 100 µM. `C[C@H]1[C@H](C)CC[C@]2(C(=O)O)CC[C@]3(C)C(=CC[C@@H]4[C@@]5(C)CC(=C\c6ccccc6Cl)/C(=N\NC(=N)N)C(C)(C)[C@@H]5CC[C@]43C)[C@H]12` showed an IC50 of over 100 µM. For `C[C@H]1[C@H](C)CC[C@]2(C(=O)O)CC[C@]3(C)C(=CC[C@@H]4[C@@]5(C)CC(=C\c6cccc(Br)c6)/C(=N\NC(=N)N)C(C)(C)[C@@H]5CC[C@]43C)[C@H]12`, the IC50 was 75.4 µM. `CCCCCOC(=O)[C@]12CC[C@@H](C)[C@H](C)[C@H]1C1=CC[C@@H]3[C@@]4(C)CC/C(=N\NC(=N)N)C(C)(C)[C@@H]4CC[C@@]3(C)[C@]1(C)CC2` gave an IC50 of over 100 µM. `COC(=O)[C@]12CC[C@@H](C)[C@H](C)[C@H]1C1=CC[C@@H]3[C@@]4(C)CC/C(=N\NC(=N)N)C(C)(C)[C@@H]4CC[C@@]3(C)[C@]1(C)CC2` gave an IC50 of 6.7 µM. Molecule `C[C@H]1[C@H](C)CC[C@]2(C(=O)O)CC[C@]3(C)C(=CC[C@@H]4[C@@]5(C)CC(=C\c6c(Cl)cccc6Cl)/C(=N\NC(=N)N)C(C)(C)[C@@H]5CC[C@]43C)[C@H]12` has an IC50 of over 100 µM. In the case of `C[C@H]1[C@H](C)CC[C@]2(C(=O)O)CC[C@]3(C)C(=CC[C@@H]4[C@@]5(C)CC(=C\c6ccccc6F)/C(=N\NC(=N)N)C(C)(C)[C@@H]5CC[C@]43C)[C@H]12`, the IC50 is reported as over 100 µM. For `C[C@H]1[C@H](C)CC[C@]2(C(=O)O)CC[C@]3(C)C(=CC[C@@H]4[C@@]5(C)CC(=C\c6ccc(F)cc6)/C(=N\NC(=N)N)C(C)(C)[C@@H]5CC[C@]43C)[C@H]12`, the IC50 was over 100 µM. Molecule `C[C@H]1[C@H](C)CC[C@]2(C(=O)OCc3ccc(Cl)cc3Cl)CC[C@]3(C)C(=CC[C@@H]4[C@@]5(C)CC/C(=N\NC(=N)N)C(C)(C)[C@@H]5CC[C@]43C)[C@H]12` has an IC50 of 40.5 µM. With `C[C@H]1[C@H](C)CC[C@]2(C(=O)O)CC[C@]3(C)C(=CC[C@@H]4[C@@]5(C)CC(=C\c6ccco6)/C(=N\NC(=N)N)C(C)(C)[C@@H]5CC[C@]43C)[C@H]12` the IC50 was over 100 µM. Molecule `C[C@H]1[C@H](C)CC[C@]2(C(=O)O)CC[C@]3(C)C(=CC[C@@H]4[C@@]5(C)CC/C(=N\NC(N)=S)C(C)(C)[C@@H]5CC[C@]43C)[C@H]12` has an IC50 of 88.8 µM. `C[C@H]1[C@H](C)CC[C@]2(C(=O)O)CC[C@]3(C)C(=CC[C@@H]4[C@@]5(C)CC(=C\c6cccc(Cl)c6)/C(=N\NC(=N)N)C(C)(C)[C@@H]5CC[C@]43C)[C@H]12` gave an IC50 of over 100 µM. With `C[C@H]1[C@H](C)CC[C@]2(C(=O)O)CC[C@]3(C)C(=CC[C@@H]4[C@@]5(C)CC/C(=N\NC(=N)N)C(C)(C)[C@@H]5CC[C@]43C)[C@H]12` the IC50 was over 100 µM. In the case of `C[C@H]1[C@H](C)CC[C@]2(C(=O)O)CC[C@]3(C)C(=CC[C@@H]4[C@@]5(C)CC(=C\c6ccccc6)/C(=N\NC(=N)N)C(C)(C)[C@@H]5CC[C@]43C)[C@H]12`, the IC50 is reported as 37.8 µM. Work on `C[C@H]1[C@H](C)CC[C@]2(C(=O)O)CC[C@]3(C)C(=CC[C@@H]4[C@@]5(C)CC(=C\c6ccc(Cl)cc6Cl)/C(=N\NC(=N)N)C(C)(C)[C@@H]5CC[C@]43C)[C@H]12` yielded an IC50 of 90.4 µM. With `C[C@H]1[C@H](C)CC[C@]2(C(=O)O)CC[C@]3(C)C(=CC[C@@H]4[C@@]5(C)CC(=C\c6cccc7ccccc67)/C(=N\NC(=N)N)C(C)(C)[C@@H]5CC[C@]43C)[C@H]12` the IC50 was over 100 µM. `C[C@H]1[C@H](C)CC[C@]2(C(=O)O)CC[C@]3(C)C(=CC[C@@H]4[C@@]5(C)CC(=C\c6cccc(F)c6)/C(=N\NC(=N)N)C(C)(C)[C@@H]5CC[C@]43C)[C@H]12` gave an IC50 of over 100 µM. In the case of `C[C@H]1[C@H](C)CC[C@]2(C(=O)O)CC[C@]3(C)C(=CC[C@@H]4[C@@]5(C)CC(=C\c6ccc([N+](=O)[O-])cc6)/C(=N\NC(=N)N)C(C)(C)[C@@H]5CC[C@]43C)[C@H]12`, the IC50 is reported as over 100 µM.
